Source: ChEMBL document CHEMBL1132564, “Antitumor benzothiazoles. 7. Synthesis of 2-(4-acylaminophenyl)benzothiazoles and investigations into the role of acetylation in the antitumor activities of the parent amines” (J Med Chem, 1999)

Legend:
MCF7 = experiment: In vitro antitumor activity against MCF-7 carcinoma cell line.; format: functional, cell-based; conditions: Homo sapiens
In short: (§1)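 MTT assay, 7-day format: 250–300 cells/well, adhered 24 h drug-free, then compound 1 pM–100 μM (n = 8), final DMSO <0.25%; RPMI 1640/10% FCS, 37 °C, 5% CO2. MTT added after exposure, 4 h, formazan dissolved in DMSO–glycine (4:1), absorbance 550 nm.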

NCI [1] = experiment: In vitro antitumor activity against carcinoma cell lines by 2-day assay; format: functional, Homo sapiens
In short: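 NCI panel sulforhodamine B assay: line-specific seeding, 24 h drug-free, then five 10-fold dilutions (top 10^-4 M) for 2 days; growth inhibition from protein-stain optical density change; mean log GI50 across panel.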

MDA-MB-468 = experiment: In vitro antitumor activity against MDA-468 carcinoma cell line.; format: functional, cell-based; conditions: Homo sapiens; in short: as §1
NCI [2] = experiment: In vitro antitumor activity against carcinoma cell lines by 6-day assay; format: functional, Homo sapiens
In short: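 NCI 60-cell-line panel, sulforhodamine B protein stain. Seeding density set per line's growth; 24 h drug-free incubation, then test agent at five 10-fold dilutions up to 10^-4 M for 6 days of exposure. Growth inhibition derived from change in protein-stain optical density; log GI50 reported.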

Homo sapiens = experiment: In vitro concentration to reduce colony formation of human tumor xenografts to 30% of the control; format: functional
In short: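 Clonogenic colony-formation assay using cells from 22 human tumor xenografts, tested at 0.1, 1.0 and 10 μg/mL; colony inhibition expressed as T/C, with T/C < 30% scored active; IC70 concentration reported.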

Row | Structure (SMILES) | IC50 (MCF7) | IC50 (MDA-MB-468) | Mean log GI50 (NCI [1]) | Mean log GI50 (NCI [2]) | Mean IC70 (Homo sapiens)
1 | O=C(CCl)Nc1ccc(-c2nc3ccccc3o2)cc1 | > 1 µM | > 1 µM |  |  | 
2 | C/C(S)=N/c1ccc(-c2nc3ccccc3s2)cc1 | > 0.1 µM | > 0.1 µM |  |  | 
3 | CC(=O)Nc1ccc(-c2nc3ccccc3[nH]2)cc1 | > 10 µM | > 10 µM |  |  | 
4 | O=C(Nc1ccc(-c2nc3ccccc3s2)cc1)c1ccccc1 | > 1 µM | > 1 µM |  |  | 
5 | Nc1ccc(-c2nc3ccccc3s2)cc1 | > 0.01 µM | > 0.01 µM | -4.76 M |  | 10 µg/mL

Continued, in another order:

Row | IC50 (MCF7) | IC50 (MDA-MB-468) | Structure (SMILES) | Mean log GI50 (NCI [1]) | Mean log GI50 (NCI [2]) | Mean IC70 (Homo sapiens)
6 | > 0.1 µM | > 0.1 µM | CC(=O)Nc1ccc(-c2nc3ccccc3s2)cc1 | -4.4 M |  | 
7 | > 10 µM | > 10 µM | c1ccc2sc(-c3ccc4[nH]ncc4c3)nc2c1 |  |  | 
8 | > 10 µM | > 10 µM | CC(=O)Nc1ccc(-c2nc3ccccc3s2)cc1C | -4.36 M |  | 
9 | > 10 µM | > 10 µM | CC(=O)N(C(C)=O)c1ccc(-c2nc3ccccc3s2)cc1C |  |  | 
10 | < 0.001 µM | < 0.001 µM | Nc1ccc(-c2nc3ccccc3s2)cc1I | -4.75 M | -5.12 M | 6.1 µg/mL
11 | > 0.01 µM | > 0.01 µM | O=C(CCl)Nc1ccc(-c2nc3ccccc3s2)cc1I |  |  | 
12 | > 0.1 µM | > 0.1 µM | CC(=O)N(C(C)=O)c1ccc(-c2nc3ccccc3s2)cc1 |  |  | 
13 | > 0.01 µM | > 0.1 µM | CC(=O)Nc1ccc(-c2nc3ccccc3s2)cc1Br | -4.52 M |  | 
